{"data": "Measurements gathered from unrelated publications", "target": "Dual specificity testis-specific protein kinase 1 (TESK1, Homo sapiens, UniProt Q15569)", "note": "Compare with care: the assays were run in different laboratories."}
{"SMILES": "c1cnn2ncc(-c3ccnc(N4CCC45COC5)n3)c2c1", "assay": "binding", "setting": "1 µM", "remaining binding [%]": 99}
{"SMILES": "O=C(c1ccc(Nc2nccc(-c3cc4ccccc4s3)n2)cc1)N1CCC(N2CCCC2)CC1", "assay": "binding, competition with immobilised ligand", "setting": "1 µM", "remaining binding [%]": 97}
{"SMILES": "C[C@@H]1CCN(c2nccc(-c3cnn4ncccc34)n2)C1", "assay": "binding", "setting": "1 µM", "remaining binding [%]": 91}
{"SMILES": "Cc1cnc(Nc2ccc(C(=O)N3CCC(N4CCCC4)CC3)cc2)nc1-c1cc2ccccc2s1", "assay": "binding, competition with immobilised ligand", "setting": "1 µM", "remaining binding [%]": 72}
{"SMILES": "O=C(NCC1CCOCC1)c1n[nH]cc1NC(=O)c1c(F)cccc1F", "assay": "binding, competition with immobilised ligand", "setting": "1 µM", "remaining binding [%]": 100}
{"SMILES": "Nc1cnc(N2CCc3cc(S(=O)(=O)Nc4c(F)cc(Cl)cc4F)cc(N4CCCC4=O)c32)nc1", "assay": "cell-free assay, competition with immobilised ligand", "setting": "1 µM", "remaining binding [%]": 100}
{"SMILES": "CNC(=O)[C@@H]1CC[C@@H](n2c(-c3ccc4cnccc4c3)nc3ccc(C(=O)NCc4cccc(C(N)=O)c4)cc32)C1", "assay": "binding, competition with immobilised ligand", "setting": "1 µM", "remaining binding [%]": 100}
{"SMILES": "CN(CCCC(F)(F)F)c1nccc(-c2cnn3ncccc23)n1", "assay": "binding", "setting": "1 µM", "remaining binding [%]": 67}
{"SMILES": "C[C@@H](c1ccc(-n2cnc3c(N)ncnc32)cc1)N1CCc2nn(C)c(Cc3ccccc3)c2C1=O", "assay": "binding, competition with immobilised ligand", "setting": "0.1 µM", "remaining binding [%]": 87}
{"SMILES": "NS(=O)(=O)c1cc(NC(=O)Cc2ccccc2)ccc1Oc1cccc(Cl)c1", "assay": "cell-free assay, competition with immobilised ligand", "setting": "1 µM", "remaining binding [%]": 100}
{"SMILES": "Nc1ncc2c(n1)-c1c([nH]c3ccc(C#CC4CC4)cc13)CCCC2", "assay": "binding, competition with immobilised ligand", "setting": "1 µM", "remaining binding [%]": 100}
{"SMILES": "CC1CCCN1c1nccc(-c2cnn3ncccc23)n1 (centres unmarked)", "assay": "binding", "setting": "1 µM", "remaining binding [%]": 99}
{"SMILES": "CN(C)CC#Cc1ccc(OCCCc2sc(N3CCc4cccc(C(=O)Nc5nc6ccccc6s5)c4C3)nc2C(=O)O)c(F)c1", "assay": "cell-free assay, competition with immobilised ligand", "setting": "1 µM", "remaining binding [%]": 100}
{"SMILES": "N[C@@H]1CCN(c2nccc(-c3cnn4ncccc34)n2)C1", "assay": "binding", "setting": "1 µM", "remaining binding [%]": 100}
{"SMILES": "COc1ccc2c(c1)O[C@@H](c1ccc(OC)c(OC)c1)C[C@H]2NC(=O)C1(c2ccc3c(c2)OC(F)(F)O3)CC1", "assay": "cell-free assay, competition with immobilised ligand", "setting": "1 µM", "remaining binding [%]": 96}
{"SMILES": "COc1cnc(Nc2cccc(S(N)(=O)=O)c2)nc1N1CCN(c2ccccc2)C(=O)C1", "assay": "binding, competition with immobilised ligand", "setting": "1 µM", "remaining binding [%]": 96}
{"SMILES": "C[C@H](NC(=O)c1cnc2n1[C@](C)(Cc1ccc(C#N)cc1)C(=O)N2c1cc(Cl)c(F)c(Cl)c1)C(=O)NC1(c2ccccn2)CC1", "assay": "cell-free assay, competition with immobilised ligand", "setting": "1 µM", "remaining binding [%]": 100}
{"SMILES": "O=C(NCCCN1CCOCC1)c1ccc(Nc2nccc(-c3cc4ccccc4s3)n2)cc1", "assay": "binding, competition with immobilised ligand", "setting": "1 µM", "remaining binding [%]": 77}
{"SMILES": "CN(C)c1nccc(-c2cnc3ncccn23)n1", "assay": "binding", "setting": "1 µM", "remaining binding [%]": 90}
{"SMILES": "Cc1c[nH]c2nccc(Oc3c(F)cc(Nc4cc(Cl)nc(N)n4)cc3F)c12", "assay": "cell-free assay, competition with immobilised ligand", "setting": "0.1 µM", "remaining binding [%]": 100}
